Experimental data as given in PMC5806153 (The Journal of pediatrics, 2018).
Values joined by “and” are separate entries in the source; they are usually repeats but may differ in a detail not shown here. Equal entries are not always repeated. Where two headings read alike, the source gives them in different places.

Key:
[1] = type: in vivo, human; conditions: for half-life / Cmax / AUC(0-t) / AUC(0-inf): human, plasma; for AUC(0-t): Uncorrected AUC0-last; for AUC(0-t) / AUC(0-inf) / % AUC0-∞ extrapolated from AUC0-last / AUC0-∞ corrected for TBW-normalized dose / CL/F normalized to TBW / Cmax corrected for LBW-normalized dose / Cmax corrected for TBW-normalized dose / Vd/F normalized to TBW: mean ± SD; for AUC(0-inf): Uncorrected AUC0-∞; for tlag: median (range)
Method in brief: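 Fasted obese children 6–17 y, CYP2C19-genotyped (*2, *3, *4, *17; classed EM/IM/PM), received a single oral dose of ~1.2 mg/kg LBW. Catheter blood was drawn predose, half-hourly 0.5–4 h, and at 6 and 8 h, plus 12 h for PMs. Parent and sulfone metabolite were measured by validated LC-MS/MS in duplicate, using the mean. Noncompartmental analysis: λz from ≥3 terminal points, linear trapezoidal AUC, AUCinf = AUClast + CT/λz; Cmax and AUC corrected to 1 mg/kg TBW or LBW dose.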

Safety and tolerability = type: in vivo, human
[2] = historical nonobese peers, mean ± SD, ref Ward et al.[22], cited from earlier work
[3] = both, oral, obese, age 6–11 y (n = 18)
[4] = both, oral, obese, age 12–17 y (n = 21)
[5] = non-PMs, Morbidly obese (BMI >99%), mean (SD)
[6] = non-PMs, obesity status Obese (BMI ≥95%), mean (SD)
[7] = obese non-PMs, ALT High (>Q3), mean (SD)
[8] = obese non-PMs, ALT Low (<Q1), mean (SD)
[9] = obese non-PMs, AST High (>Q3), mean (SD)
[10] = obese non-PMs, AST Low (<Q1), mean (SD)
[11] = obese non-PMs, Female, mean (SD)
[12] = obese non-PMs, Waist:hip ratio High (>Q3), mean (SD)
[13] = obese non-PMs, Waist:hip ratio Low (<Q1), mean (SD)
[14] = obese, 2C19 genotype EM, mean (SD)
[15] = obese, 2C19 genotype IM, mean (SD)
[16] = obese, age 6–11 y, non-PMs, mean, SD

COc1ccnc(C[S+]([O-])c2nc3ccc(OC(F)F)cc3[nH]2)c1OC (stereo not drawn) [pantoprazole]
half-life ([1]; both, im, t1/2, obese, 2C19 genotype IM, mean (SD)): 63 min
Cmax ([1]; both, oral): 4100 ± 1180 ng/mL
AUC(0-t) [1, 3]: 6170 ± 2170 ng·h/mL
AUC(0-t) [1, 4]: 7470 ± 2800 ng·h/mL
AUC(0-inf) [1, 3]: 6260 ± 2260 ng·h/mL
AUC(0-inf) [1, 4]: 7690 ± 3450 ng·h/mL
half-life ([1]; both, oral, t1/2, non-PMs, Morbidly obese (BMI >99%), mean (SD)): 61.8 min
half-life ([1]; both, oral, t1/2, non-PMs, obesity status Obese (BMI ≥95%), mean (SD)): 58.2 min
half-life ([1]; both, oral, t1/2, obese non-PMs, ALT High (>Q3), mean (SD)): 57.6 min
half-life ([1]; both, oral, t1/2, obese non-PMs, ALT Low (<Q1), mean (SD)): 58.2 min
half-life ([1]; both, oral, t1/2, obese non-PMs, AST High (>Q3), mean (SD)): 51 min
half-life ([1]; both, oral, t1/2, obese non-PMs, AST Low (<Q1), mean (SD)): 63.6 min
half-life ([1]; both, oral, t1/2, obese, 2C19 genotype EM, mean (SD)): 57 min
half-life ([1]; both, oral, t1/2, obese, age 12–17 y, mean, SD): 64.8 ± 15.6 min
Cmax ([1]; both, po): 4270 ± 1430 ng/mL
half-life ([1]; female, oral, t1/2, obese non-PMs, mean (SD)): 61.8 min
half-life ([1]; male, oral, t1/2, obese non-PMs, mean (SD)): 57 min
AUC0-∞ corrected for LBW-normalized dose [1, 5]: 6.17 (1.89) mcg*h/mL/1 mg/kg LBW
CL/F normalized by LBW [1, 5]: 0.18 (0.06) L/h/kg LBW
Vd/F normalized by LBW [1, 5]: 0.25 (0.05) L/kg LBW
AUC0-∞ corrected for LBW-normalized dose [1, 6]: 6.36 (2.97) mcg*h/mL/1 mg/kg LBW
CL/F normalized by LBW [1, 6]: 0.20 (0.11) L/h/kg LBW
Vd/F normalized by LBW [1, 6]: 0.25 (0.09) L/kg LBW
AUC0-∞ corrected for LBW-normalized dose [1, 7]: 6.12 (2.08) mcg*h/mL/1 mg/kg LBW
CL/F normalized by LBW [1, 7]: 0.18 (0.07) L/h/kg LBW
Vd/F normalized by LBW [1, 7]: 0.25 (0.09) L/kg LBW
AUC0-∞ corrected for LBW-normalized dose [1, 8]: 5.75 (1.97) mcg*h/mL/1 mg/kg LBW
CL/F normalized by LBW [1, 8]: 0.19 (0.06) L/h/kg LBW
Vd/F normalized by LBW [1, 8]: 0.25 (0.04) L/kg LBW
AUC0-∞ corrected for LBW-normalized dose [1, 9]: 5.66 (1.40) mcg*h/mL/1 mg/kg LBW
CL/F normalized by LBW [1, 9]: 0.19 (0.06) L/h/kg LBW
Vd/F normalized by LBW [1, 9]: 0.23 (0.05) L/kg LBW
AUC0-∞ corrected for LBW-normalized dose [1, 10]: 6.04 (1.97) mcg*h/mL/1 mg/kg LBW
CL/F normalized by LBW [1, 10]: 0.19 (0.09) L/h/kg LBW
Vd/F normalized by LBW [1, 10]: 0.27 (0.06) L/kg LBW
Vd/F normalized by LBW ([1]; obese non-PMs, Female (n = 18), mean (SD)): 0.28 (0.08) L/kg LBW
Vd/F normalized by LBW ([1]; obese non-PMs, Female (n = 18), mean (SD), listed as Pantoprazole): 0.28 [0.08] L/kg LBW
AUC0-∞ corrected for LBW-normalized dose [1, 11]: 6.03 (3.20) mcg*h/mL/1 mg/kg LBW
CL/F normalized by LBW [1, 11]: 0.21 (0.11) L/h/kg LBW
Vd/F normalized by LBW ([1]; obese non-PMs, Male (n = 17), mean (SD)): 0.22 (0.06) L/kg LBW
Vd/F normalized by LBW ([1]; obese non-PMs, Male (n = 17), mean (SD), listed as Pantoprazole): 0.22 [0.06] L/kg LBW
AUC0-∞ corrected for LBW-normalized dose ([1]; obese non-PMs, Male, mean (SD)): 6.57 (1.88) mcg*h/mL/1 mg/kg LBW
CL/F normalized by LBW ([1]; obese non-PMs, Male, mean (SD)): 0.17 (0.06) L/h/kg LBW
AUC0-∞ corrected for LBW-normalized dose [1, 12]: 6.63 (3.57) mcg*h/mL/1 mg/kg LBW
CL/F normalized by LBW [1, 12]: 0.20 (0.13) L/h/kg LBW
Vd/F normalized by LBW [1, 12]: 0.24 (0.09) L/kg LBW
AUC0-∞ corrected for LBW-normalized dose [1, 13]: 5.76 (2.31) mcg*h/mL/1 mg/kg LBW
CL/F normalized by LBW [1, 13]: 0.20 (0.09) L/h/kg LBW
Vd/F normalized by LBW [1, 13]: 0.28 (0.08) L/kg LBW
AUC0-∞ corrected for LBW-normalized dose [1, 14]: 5.09 (1.81) mcg*h/mL/1 mg/kg LBW
CL/F normalized by LBW [1, 14]: 0.23 (0.10) L/h/kg LBW
Vd/F normalized by LBW [1, 14]: 0.29 (0.07) L/kg LBW
AUC0-∞ corrected for LBW-normalized dose [1, 15]: 7.90 (2.72) mcg*h/mL/1 mg/kg LBW
CL/F normalized by LBW [1, 15]: 0.14 (0.05) L/h/kg LBW
Vd/F normalized by LBW [1, 15]: 0.20 (0.04) L/kg LBW
tlag ([1]; obese, age 6–11 y (n = 18), single oral dose): 1.5 (1.0–3) h
% AUC0-∞ extrapolated from AUC0-last ([1]; obese, age 6–11 y (n = 18)): 1.2 ± 1.6%
AUC0-∞ corrected for TBW-normalized dose ([1]; obese, age 6–11 y (n = 18)): 8.87 ± 4.00 mcg*h/mL/1 mg/kg TBW
CL/F normalized to TBW ([1]; obese, age 6–11 y (n = 18)): 0.14 ± 0.07 L/h/kg TBW
Cmax corrected for LBW-normalized dose ([1]; obese, age 6–11 y (n = 18)): 3.87 ± 1.39 mcg/mL/1 mg/kg LBW
Cmax corrected for TBW-normalized dose ([1]; obese, age 6–11 y (n = 18)): 5.99 ± 2.13 mcg/mL/1 mg/kg TBW
Vd/F normalized to TBW ([1]; obese, age 6–11 y (n = 18)): 0.16 ± 0.05 L/kg TBW
AUC0-∞ corrected for LBW-normalized dose [1, 16]: 5.73 ± 2.48 mcg*h/mL/1 mg/kg LBW and 5.73 (2.48) mcg*h/mL/1 mg/kg LBW
CL/F normalized to LBW [1, 16]: 0.21 ± 0.11 L/h/kg LBW and 0.21 (0.11) L/h/kg LBW
Vd/F normalized to LBW [1, 16]: 0.25 ± 0.09 L/kg LBW and 0.25 (0.09) L/kg LBW
% AUC0-∞ extrapolated from AUC0-last ([1]; obese, age 12–17 y (n = 21)): 2.5 ± 3.3%
AUC0-∞ corrected for TBW-normalized dose ([1]; obese, age 12–17 y (n = 21)): 11.56 ± 4.81 mcg*h/mL/1 mg/kg TBW
CL/F normalized to TBW ([1]; obese, age 12–17 y (n = 21)): 0.10 ± 0.04 L/h/kg TBW
Cmax corrected for LBW-normalized dose ([1]; obese, age 12–17 y (n = 21)): 3.7 ± 0.99 mcg/mL/1 mg/kg LBW
Cmax corrected for TBW-normalized dose ([1]; obese, age 12–17 y (n = 21)): 6.23 ± 1.73 mcg/mL/1 mg/kg TBW
Vd/F normalized to TBW ([1]; obese, age 12–17 y (n = 21)): 0.14 ± 0.04 L/kg TBW
tlag ([1]; obese, age 12–17 y (n = 21)): 2.0 (1.0–8.0) h
AUC0-∞ corrected for LBW-normalized dose ([1]; obese, age 12–17 y, mean, SD): 6.82 ± 2.70 mcg*h/mL/1 mg/kg LBW and 6.82 (2.70) mcg*h/mL/1 mg/kg LBW
CL/F normalized to LBW ([1]; obese, age 12–17 y, mean, SD): 0.17 ± 0.06 L/h/kg LBW and 0.17 (0.06) L/h/kg LBW
Vd/F normalized to LBW ([1]; obese, age 12–17 y, mean, SD): 0.25 ± 0.07 L/kg LBW and 0.25 (0.07) L/kg LBW
AUC0-∞, PM relative to all the non-PMs ([1]; only CYP2C19 PM vs non-PMs, higher): greater than 2 fold
Study participants with AEs (Safety and tolerability; 7 of the 41 study participants, nine AEs, single oral dose): 17%
Serious AEs (Safety and tolerability; 41 participants, single oral dose, follow-up day 10–13): No serious AEs
Severity of AEs (Safety and tolerability; all AEs): mild
AEs considered related to study drug (Safety and tolerability; two AEs (headache and hiccups)): 5%
AUC0-∞ corrected for TBW-normalized dose ([2]; age 6–11 y (n = 13)): 3.1 ± 1.4 mcg*h/mL/1 mg/kg TBW
CL/F normalized to TBW ([2]; age 6–11 y (n = 13)): 0.40 ± 0.22 L/h/kg TBW
Cmax corrected for TBW-normalized dose ([2]; age 6–11 y (n = 13)): 2.1 ± 1.1 mcg/mL/1 mg/kg TBW
Uncorrected AUC0-∞ ([2]; age 6–11 y (n = 13)): 3800 ± 1800 ng·h/mL
Vd/F normalized to TBW ([2]; age 6–11 y (n = 13)): 0.40 ± 0.27 L/kg TBW
t1/2 ([2]; age 6–11 y (n = 13)): 42 ± 12 min
AUC0-∞ corrected for TBW-normalized dose ([2]; age 12–17 y (n = 11)): 6.9 ± 3.4 mcg*h/mL/1 mg/kg TBW
CL/F normalized to TBW ([2]; age 12–17 y (n = 11)): 0.18 ± 0.08 L/h/kg TBW
Cmax corrected for TBW-normalized dose ([2]; age 12–17 y (n = 11)): 3.7 ± 1.8 mcg/mL/1 mg/kg TBW
Uncorrected AUC0-∞ ([2]; age 12–17 y (n = 11)): 4300 ± 3100 ng·h/mL
Uncorrected Cmax ([2]; age 12–17 y (n = 11)): 2200 ± 1400 ng/mL
Vd/F normalized to TBW ([2]; age 12–17 y (n = 11)): 0.21 ± 0.06 L/kg TBW
t1/2 ([2]; age 12–17 y (n = 11)): 54 ± 18 min
